# Measured values published in ChEMBL document CHEMBL5046302, “Identification and Evaluation of Brominated Carbazoles as a Novel Antibiotic Adjuvant Scaffold in MRSA” (2022).
# The source made the active and inactive calls. The calls are words filed in the database; no cut-off is given here.
# Tests used:
# Type in all cases: functional
# Staphylococcus aureus [1] = assay: Upregulation of mecA gene expression in methicillin-resistant Staphylococcus aureus COL at 50 uM by RT-PCR method
# Staphylococcus aureus [2] = assay: Upregulation of mecA gene expression in methicillin-resistant Staphylococcus aureus USA300 at 50 uM by RT-PCR method
# Staphylococcus aureus [3] = assay: Potentiation of oxacillin induced antibacterial activity against methicillin-resistant Staphylococcus aureus COL assessed as fold change in oxacillin MIC at 25 uM after 18 hrs by CLSI protocol based broth microdilution assay
# Staphylococcus aureus [4] = assay: Potentiation of cefoxitin induced antibacterial activity against methicillin-resistant Staphylococcus aureus USA300 assessed as cefoxitin MIC at 25 uM after 18 hrs by CLSI protocol based broth microdilution assay
# Staphylococcus aureus [5] = assay: Potentiation of cefoxitin induced antibacterial activity against methicillin-resistant Staphylococcus aureus COL assessed as fold change in cefoxitin MIC at 25 uM after 18 hrs by CLSI protocol based broth microdilution assay
# Staphylococcus aureus [6] = assay: Potentiation of ceftazidime induced antibacterial activity against methicillin-resistant Staphylococcus aureus USA300 assessed as ceftazidime MIC at 25 uM after 18 hrs by CLSI protocol based broth microdilution assay
# Staphylococcus aureus [7] = assay: Potentiation of cefoxitin induced antibacterial activity against methicillin-resistant Staphylococcus aureus ATCC 43300 assessed as cefoxitin MIC at 25 uM after 18 hrs by CLSI protocol based broth microdilution assay
# Staphylococcus aureus [8] = assay: Potentiation of oxacillin induced antibacterial activity against methicillin-resistant Staphylococcus aureus USA300 assessed as oxacillin MIC at 25 uM after 18 hrs by CLSI protocol based broth microdilution assay
# Staphylococcus aureus [9] = assay: Potentiation of ampicillin induced antibacterial activity against methicillin-resistant Staphylococcus aureus USA100 assessed as ampicillin MIC at 25 uM after 18 hrs by CLSI protocol based broth microdilution assay
# Staphylococcus aureus [10] = assay: Potentiation of methicillin induced antibacterial activity against methicillin-resistant Staphylococcus aureus USA300 assessed as methicillin MIC at 25 uM after 18 hrs by CLSI protocol based broth microdilution assay
# Staphylococcus aureus [11] = assay: Upregulation of mecA gene expression in methicillin-resistant Staphylococcus aureus USA100 at 25 uM by RT-PCR method
# Staphylococcus aureus [12] = assay: Potentiation of oxacillin induced antibacterial activity against methicillin-resistant Staphylococcus aureus assessed as fold decrease in blaZ gene expression at 25 uM by RT-qPCR analysis
# Procedure, shortened: (§1)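 Fold dampening is the relative mRNA level of the gene, normalised to 16S rRNA, in oxacillin-treated cells divided by that in cells cotreated with oxacillin plus carbazole. Carbazole was used at 25 or 50 μM, as given in each line.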
# Staphylococcus aureus [13] = assay: Upregulation of mecA gene expression in methicillin-resistant Staphylococcus aureus USA300 at 25 uM by RT-PCR method
# Staphylococcus aureus [14] = assay: Potentiation of oxacillin induced antibacterial activity against methicillin-resistant Staphylococcus aureus assessed as fold decrease in mecA gene expression at 25 uM by RT-qPCR analysis; procedure, shortened: as §1
Compound,Activity (Staphylococcus aureus [1]),Activity (Staphylococcus aureus [2]),fold change (FC) (Staphylococcus aureus [3]),MIC (Staphylococcus aureus [4]) [µg/mL],fold change (FC) (Staphylococcus aureus [5]),MIC (Staphylococcus aureus [6]) [µg/mL],MIC (Staphylococcus aureus [7]) [µg/mL],MIC (Staphylococcus aureus [8]) [µg/mL],MIC (Staphylococcus aureus [9]) [µg/mL],MIC (Staphylococcus aureus [10]) [µg/mL],Activity (Staphylococcus aureus [11]),fold change (FC) (Staphylococcus aureus [12]),Activity (Staphylococcus aureus [13]),fold change (FC) (Staphylococcus aureus [14])
Brc1cccc2c1[nH]c1ccccc12,inactive,inactive,–,–,–,–,–,–,–,–,–,–,–,–
Brc1cccc2[nH]c3ccccc3c12,–,–,1,8,1,256,16,8,8,8,inactive,8.06,inactive,4
